Assay results as given in ChEMBL document CHEMBL1142273, “SAR studies of capsazepinoid bronchodilators 3: The thiourea part (coupling region) and the 2-(4-chlorophenyl)ethyl moiety (C-region)” (Bioorg Med Chem, 2008).

Experiments:
[1] = species on record: Homo sapiens; assay: Bronchorelaxing effect in leukotriene D4-contracted human lung small airways model assessed as remaining contraction at 10 uM relative to control; type: functional
Procedure, shortened: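 Human small airways (0.5–1.5 mm diameter) from lobectomy tissue, stretched to 1.2 mN and accepted when two control LTD4 contractions differed by under 10%. Test substance at 10 µM was present for one whole cycle: 1 h LTD4-free PSS, then 30 min with 10 nM LTD4. The contraction was compared with the preceding one and given as % remaining, mean ± SEM. Paired preparations per chamber were averaged.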

[2] = species on record: Homo sapiens; assay: Bronchorelaxing effect in leukotriene D4-contracted small human lung small airways model assessed as remaining contraction at 1 uM after 6 hrs relative to control
[3] = species on record: Homo sapiens; assay: Bronchorelaxing effect in leukotriene D4-contracted small human lung small airways model assessed as remaining contraction at 1 uM after 4.5 hrs relative to control
[4] = species on record: Homo sapiens; assay: Bronchorelaxing effect in leukotriene D4-contracted small human lung small airways model assessed as remaining contraction at 1 uM after 1.5 hrs relative to control
[5] = species on record: Homo sapiens; assay: Bronchorelaxing effect in leukotriene D4-contracted small human lung small airways model assessed as remaining contraction at 1 uM after 3 hrs relative to control

Structure (SMILES) | Activity [1] | also measured
Oc1c(O)c(Cl)c2c(c1Cl)CCN(C(=S)NCc1ccccc1)C2 | 10% | 
Oc1c(O)c(Cl)c2c(c1Cl)CCN(C(=S)NCCc1ccc(Cl)cc1)C2 | 14% | Activity [2]: 32%; Activity [3]: 44%; Activity [4]: 79%; Activity [5]: 57%
Oc1cc2c(cc1O)CN(C(=S)NCCc1cccc(Cl)c1)CCC2 | 76% | 
Oc1c(O)c(Cl)c2c(c1Cl)CCN(C(=S)NCCc1cccc(Cl)c1)C2 | 27% | 
O=C(NCCc1ccc(Cl)cc1)N1CCc2cc(O)c(O)cc2C1 | 69% | 
Oc1c(O)c(Cl)c2c(c1Cl)CCN(C(=S)NCCCc1ccccc1)C2 | 11% | 
CCCCCCCCNC(=S)N1CCc2c(Cl)c(O)c(O)c(Cl)c2C1 | 69% | 
Oc1cc2c(cc1O)CN(C(=S)NCc1ccc(Cl)cc1)CCC2 | 70% | 
Oc1c(O)c(Cl)c2c(c1Cl)CCN(C(=S)NCc1ccc(Cl)cc1)C2 | 19% | 
Oc1c(O)c(Cl)c2c(c1Cl)CCN(C(=S)NCCc1ccccc1)C2 | 8% | 
Oc1c(O)c(Cl)c2c(c1Cl)CCN(C(=S)NCCc1ccccc1Cl)C2 | 10% | 
Oc1cc2c(cc1O)CN(C(=S)NCCc1ccc(F)cc1)CCC2 | 68% | 
CC(C)(C)c1ccc(CCNC(=S)N2CCCc3cc(O)c(O)cc3C2)cc1 | 80% | 
CCCCCCCCNC(=S)N1CCCc2cc(O)c(O)cc2C1 | 69% | 
O=C(NCCc1ccc(Cl)cc1)C1CCc2cc(O)ccc2C1 (centres undefined) | 78% | 
Oc1cc2c(cc1O)CN(C(=S)NCCc1ccccc1Cl)CCC2 | 56% | 

Structure (SMILES) | Activity [1] | also measured
Oc1c(O)c(Cl)c2c(c1Cl)CCN(C(=S)NCCc1ccc(F)cc1)C2 | 6% | 
Oc1ccc(CCNC(=S)N2CCc3c(Cl)c(O)c(O)c(Cl)c3C2)cc1 | 22% | 
O=C(CCCc1ccc(Cl)cc1)N1CCc2cc(O)c(O)cc2C1 | 47% | 
Oc1cc2c(cc1O)CN(C(=S)NCCc1ccc(Br)cc1)CCC2 | 67% | 
Oc1c(O)c(Cl)c2c(c1Cl)CCN(C(=S)NCCc1ccncc1)C2 | 33% | 
Oc1c(O)c(Cl)c2c(c1Cl)CCN(C(=S)NCCc1ccc(Br)cc1)C2 | 17% | 
Oc1c(O)c(Cl)c2c(c1Cl)CCN(C(=S)NCCc1ccccn1)C2 | 26% | 
O=C(CCCc1ccc(Cl)cc1)N1CCCc2cc(O)c(O)cc2C1 | 54% | 
O=C(NCCc1ccc(Cl)cc1)N1CCc2c(Cl)c(O)c(O)c(Cl)c2C1 | 16% | Activity [2]: 71%; Activity [3]: 78%; Activity [4]: 91%; Activity [5]: 81%
O=C(NCCc1ccc(Cl)cc1)c1ccc2cc(O)ccc2c1 | 90% | 
Oc1c(O)c(Cl)c2c(c1Cl)CCN(C(=S)NCCc1cccnc1)C2 | 30% | 
CC(C)(C)c1ccc(CCNC(=S)N2CCc3c(Cl)c(O)c(O)c(Cl)c3C2)cc1 | 69% | 
O=C(NCCc1ccc(Cl)cc1)N1CCCc2cc(O)c(O)cc2C1 | 73% | 
O=C(CCCc1ccc(Cl)cc1)N1CCc2c(Cl)c(O)c(O)c(Cl)c2C1 | 16% | Activity [2]: 45%; Activity [3]: 55%; Activity [4]: 80%; Activity [5]: 65%
Oc1cc2c(cc1O)CN(C(=S)NCCc1ccccc1)CCC2 | 71% | 
Oc1cc2c(cc1O)CN(C(=S)NCCCc1ccccc1)CCC2 | 84% | 
